Assay results: PMC8848307 (Journal of medicinal chemistry, 2019)
Where two headings read alike, the source gives them in different places.

How the values were obtained:
STAT3 protein [1] = target: T1, STAT3 protein (Homo sapiens, UniProt P40763); assay: Western blotting of STAT3 degradation in Molm-16 cells; format: cell-based; settings: for degradation of total STAT3 and pSTAT3^Y705 proteins: Molm-16, concentrations up to 10 μM
Molm-16 cell line = assay: Cell growth assay; format: cell-based
[2] = system: STAT1, STAT2, STAT4, STAT5A/B, and STAT6 proteins; assay: Western blotting analysis of other STAT proteins in Molm-16 and SU-DHL-1 cells; format: cell-based; settings: for effect on the levels of any STAT protein: 10 μM, Molm-16 4 h, SU-DHL-1 18 h
Method in brief: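 Molm-16 cells were treated for 4 h and SU-DHL-1 cells for 18 h, with test compound at 0.01–10 μM and control compounds at 10 μM. Cells were lysed and run on SDS–PAGE, then transferred to PVDF and blocked 1 h in 5% blocker in TBST. Blots were probed with primary then secondary antibodies against STAT family members and developed by chemiluminescence.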

STAT3 protein [3] = target: STAT3 protein (Mus musculus, UniProt P42227); assay: Pharmacodynamics in native mouse spleen tissue; format: in vivo; settings: single intravenous dose, 25 mg/kg, CD-1 mice
Chain of STAT3 protein (Mus musculus, UniProt P42227) (P42227 whole entry): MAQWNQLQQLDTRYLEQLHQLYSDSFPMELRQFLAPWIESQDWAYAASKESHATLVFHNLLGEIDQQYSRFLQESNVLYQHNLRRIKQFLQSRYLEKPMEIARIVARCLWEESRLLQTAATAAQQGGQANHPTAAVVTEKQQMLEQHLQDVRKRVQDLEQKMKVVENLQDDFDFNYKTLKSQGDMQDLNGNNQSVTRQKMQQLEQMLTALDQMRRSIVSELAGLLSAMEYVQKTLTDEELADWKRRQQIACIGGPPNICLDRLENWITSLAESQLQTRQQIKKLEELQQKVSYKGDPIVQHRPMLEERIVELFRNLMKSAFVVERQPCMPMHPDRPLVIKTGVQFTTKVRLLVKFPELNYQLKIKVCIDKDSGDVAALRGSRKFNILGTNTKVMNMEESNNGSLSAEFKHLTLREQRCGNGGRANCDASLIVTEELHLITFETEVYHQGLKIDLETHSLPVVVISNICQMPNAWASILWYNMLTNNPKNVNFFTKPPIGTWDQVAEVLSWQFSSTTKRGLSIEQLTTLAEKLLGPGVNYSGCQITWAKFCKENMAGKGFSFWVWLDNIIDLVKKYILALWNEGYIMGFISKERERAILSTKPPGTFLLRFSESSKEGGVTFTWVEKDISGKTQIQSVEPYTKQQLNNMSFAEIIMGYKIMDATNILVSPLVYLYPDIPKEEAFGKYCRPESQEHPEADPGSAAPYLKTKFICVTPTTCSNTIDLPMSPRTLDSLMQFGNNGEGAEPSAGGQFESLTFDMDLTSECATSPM
Method in brief: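 Female CD-1 mice received a single intravenous dose of test compound or vehicle (10% PEG400 + 90% PBS). Mice were euthanized at set time points and spleens harvested. Native spleen lysates were immunoblotted for STAT3.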

STAT3 protein [4] = target: T1, STAT3 protein; assay: Pharmacodynamics in Molm-16 xenograft tumor tissue; format: in vivo, SCID mice
Method in brief: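 Molm-16 subcutaneous xenografts were grown in CB.17 SCID mice (3 × 10^6 cells in 5 mg/mL Matrigel). Mice received a single intravenous dose of test compound or vehicle (10% PEG400 + 90% PBS). Animals were euthanized at set time points, including 1 h and 72 h. Tumor lysates were immunoblotted for total STAT3 and pSTAT3Y705.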

Molm-16 xenograft tumor [5] = assay: Antitumor efficacy in the Molm-16 xenograft model; format: in vivo, SCID mice
Method in brief: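 Molm-16 cells (3 × 10^6) injected subcutaneously in 5 mg/mL Matrigel into CB.17 SCID mice. At an average tumor volume of 150 mm3, mice were randomized and dosed intravenously at 25 or 50 mg/kg three times weekly, or at 50 mg/kg once weekly, for 3 weeks. Vehicle was 10% PEG400 + 90% PBS. Tumors and body weight were measured 2–3 times weekly, with volume = (length × width2)/2.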

other STAT proteins = settings: cited from earlier work
Molm-16 xenograft tumor [6] = settings: 100 mg/kg weekly dosing; cited from earlier work
STAT3 protein [7] = target: T1, STAT3 protein; assay: Western blotting of STAT3 degradation in SU-DHL-1 cells; format: cell-based; settings: SU-DHL-1, concentrations up to 10 μM
SU-DHL-1 cell line = assay: Cell growth assay; format: cell-based; settings: SU-DHL-1, up to 10 μM
[8] = 25 or 50 mg/kg three times per week

T1 sequence (P40763 whole entry): as the sequence (P42227 whole entry) above, with D760E counted along it

NC(=O)CC[C@H](NC(=O)[C@@H]1CC[C@@H]2CCN(C(=O)CCCCCC#Cc3cccc4c3CN(C3CCC(=O)NC3=O)C4=O)C[C@H](NC(=O)c3cc4cc(CP(=O)(O)O)ccc4[nH]3)C(=O)N21)C(=O)NC(c1ccccc1)c1ccccc1 (stereo partly drawn) [Compound 33, ((2-(((5S,8S,10aR)-8-(((S)-5-Amino-1-(benzhydrylamino)-1,5-dioxopentan-2-yl)carbamoyl)-3-(8-(2-(2,6-dioxopiperidin-3-yl)-1-oxoisoindolin-4-yl)oct-7-ynoyl)-6-oxodecahydropyrrolo-[1,2-a][1,5]diazocin-5-yl)carbamoyl)-1H-indol-5-yl)methyl)-phosphonic Acid]
degradation of total STAT3 and pSTAT3^Y705 proteins (STAT3 protein [1]): fail to degrade
activity in inhibition of cell growth (Molm-16 cell line; Molm-16): very weak activity

NC(=O)CC[C@H](NC(=O)[C@@H]1CC[C@@H]2CCN(C(=O)CCCCCC#Cc3cccc4c3CN(C3CCC(=O)NC3=O)C4=O)C[C@H](NC(=O)c3cc4cc(C(F)(F)P(=O)(O)O)ccc4[nH]3)C(=O)N21)C(=O)NC(c1ccccc1)c1ccccc1 (stereo partly drawn) [SD-36, ((2-(((5S,8S,10aR)-8-(((S)-5-Amino-1-(benzhydrylamino)-1,5-dioxopentan-2-yl)carbamoyl)-3-(8-(2-(2,6-dioxopiperidin-3-yl)-1-oxoisoindolin-4-yl)oct-7-ynoyl)-6-oxodecahydropyrrolo-[1,2-a][1,5]diazocin-5-yl)carbamoyl)-1H-indol-5-yl)-difluoromethyl)phosphonic Acid]
concentration very effective in reducing the level of STAT3 protein (STAT3 protein [1]; Western blot, Molm-16 and SU-DHL-1 cells): ≥ 0.1 µM
selectivity for degradation of STAT3 over other STAT members ([2]; Molm-16 and SU-DHL-1 cell lines): > 100 fold
effect on STAT1, STAT2, STAT4, STAT5A/B, and STAT6 proteins ([2]; Molm-16 and SU-DHL-1 cell lines, up to 10 μM): little or no effect
persistence of STAT3 reduction in spleen (STAT3 protein [3]): more than 48 h
reducing STAT3 protein in native mouse spleen tissue (STAT3 protein [3]): very effective
persistence of STAT3 elimination in tumor tissue (STAT3 protein [4]; single dose): > 3 days
reduction of total STAT3 and pSTAT3^Y705 proteins in xenograft tumor tissue (STAT3 protein [4]; single dose 50 mg/kg, after 1 h): > 95%
tumor response (Molm-16 xenograft tumor [5]; 50 mg/kg once weekly for 3 weeks): very effective in inhibition of tumor growth
duration of dosing after which complete tumor regression was achieved (Molm-16 xenograft tumor [5]; [8]): 2 weeks
persistence of complete tumor regression after termination of the treatment (Molm-16 xenograft tumor [5]; [8]): more than 2 weeks
tumor response (Molm-16 xenograft tumor [5]; 25 or 50 mg/kg three times per week for 3 weeks intravenously): complete tumor regression
weight loss or other signs of toxicity (Molm-16 xenograft tumor [5]; efficacy experiment, Molm-16 xenograft mice): no weight loss or other signs of toxicity
affinity to other STAT proteins tested (other STAT proteins): much weaker affinity
tumor response (Molm-16 xenograft tumor [6]): complete tumor regression

CN1C(=O)CCC(N2Cc3c(C#CCCCCCC(=O)N4CC[C@H]5CC[C@@H](C(=O)N[C@@H](CCC(N)=O)C(=O)NC(c6ccccc6)c6ccccc6)N5C(=O)[C@@H](NC(=O)c5cc6cc(C(F)(F)P(=O)(O)O)ccc6[nH]5)C4)cccc3C2=O)C1=O (stereo partly drawn) [SD-36Me, ((2-(((5S,8S,10aR)-8-(((S)-5-Amino-1-(benzhydrylamino)-1,5-dioxopentan-2-yl)carbamoyl)-3-(8-(2-(1-methyl-2,6-dioxopi-peridin-3-yl)-1-oxoisoindolin-4-yl)oct-7-ynoyl)-6-oxodecahydropyrrolo[1,2-a][1,5]diazocin-5-yl)carbamoyl)-1H-indol-5-yl)difluoromethyl)phosphonic Acid]
degradation of total STAT3 and pSTAT3^Y705 proteins (STAT3 protein [1]): completely ineffective
effect on the levels of STAT3 and pSTAT3^Y705 (STAT3 protein [7]): no effect
times less potent than SD-36 in cell growth inhibition (Molm-16 cell line; Molm-16, ratio of IC50): 400 times
effect on cell viability (SU-DHL-1 cell line): no effect
effect on the levels of any STAT protein [2]: no effect

CC(=O)N1CC[C@H]2CC[C@@H](C(=O)N[C@@H](CCC(N)=O)C(=O)NC(c3ccccc3)c3ccccc3)N2C(=O)[C@@H](NC(=O)c2cc3cc(C(F)(F)P(=O)(O)O)ccc3[nH]2)C1 [SI-109, ((2-(((5S,8S,10aR)-3-Acetyl-8-(((S)-5-amino-1-(benzhydrylamino)-1,5-dioxopentan-2-yl)carbamoyl)-6-oxodecahydropyrrolo[1,2-a][1,5]diazocin-5-yl)carbamoyl)-1H-indol-5-yl)difluoromethyl)phosphonic Acid]
effect on the level of total STAT3 protein (STAT3 protein [1]; Molm-16, 4 h, concentrations up to 1 μM): no effect
effect on the level of pSTAT3^Y705 protein (STAT3 protein [1]; Molm-16, 4 h, up to / at 1 μM): only modestly decreases
effect on the levels of STAT3 and pSTAT3^Y705 (STAT3 protein [7]): no effect
effect on cell viability (SU-DHL-1 cell line): no effect
effect on the levels of any STAT protein [2]: no effect
